From ChEMBL document CHEMBL1932995, “Synthesis of 5-aryl-1,4-benzodiazepine derivatives attached in resorcinaren-PAMAM dendrimers and their anti-cancer activity” (Bioorg Med Chem, 2012)
Activity calls are given as the source filed them. The calls are words filed in the database; no cut-off is given here.

Experiments:
SK-LU-1 [1] = assay: Growth inhibition of human SKLU1 cells at 50 uM after 48 hrs by SRB assay; assay type: functional; conditions: for inhibition of growth at 50 µM: SK-LU-1, 48 h, read-out: GI
Summary of the method: (§1)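 Cell lines obtained from NCI, grown in RPMI-1640 with 10% fetal bovine serum, 2 mM glutamine, penicillin G, streptomycin, amphotericin B and 1% non-essential amino acids, at 37 °C, humidified 5% CO2. Cell viability above 95% by trypan blue. Compounds tested in DMSO. Growth read by sulforhodamine B protein staining in microculture per NCI protocol, reported as % inhibition.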

HCT-15 [2] = assay: Growth inhibition of human HCT15 cells at 50 uM after 48 hrs by SRB assay; assay type: functional; conditions: for inhibition of growth at 50 µM: HCT-15, 48 h, read-out: GI; summary of the method: as §1
PC-3 = assay: Growth inhibition of human PC3 cells at 50 uM after 48 hrs by SRB assay; assay type: functional; conditions: for inhibition of growth at 50 µM: PC-3, 48 h, read-out: GI; summary of the method: as §1
MCF7 = assay: Growth inhibition of human MCF7 cells at 50 uM after 48 hrs by SRB assay; assay type: functional; conditions: for inhibition of growth at 50 µM: MCF7, 48 h, read-out: GI; summary of the method: as §1
K562 = assay: Growth inhibition of human K562 cells at 50 uM after 48 hrs by SRB assay; assay type: functional; conditions: for inhibition of growth at 50 µM: K562, 48 h, read-out: GI; summary of the method: as §1
U-251 = assay: Growth inhibition of human U251 cells at 50 uM after 48 hrs by SRB assay; assay type: functional; conditions: for inhibition of growth at 50 µM: U-251, 48 h, read-out: GI; summary of the method: as §1
HCT-15 [3] = assay: Anticancer activity against human HCT15 cells after 48 hrs by SRB assay; assay type: functional, cell-based
SK-LU-1 [4] = assay: Anticancer activity against human SKLU1 cells after 48 hrs by SRB assay; assay type: functional, cell-based

| Structure (SMILES) | inhibition of growth at 50 µM (SK-LU-1 [1]) | inhibition of growth at 50 µM (HCT-15 [2]) | inhibition of growth at 50 µM (PC-3) | inhibition of growth at 50 µM (MCF7) | inhibition of growth at 50 µM (K562) | inhibition of growth at 50 µM (U-251) | IC50 (HCT-15 [3]) | IC50 (SK-LU-1 [4]) | growth inhibition (GI) (PC-3) | growth inhibition (GI) (MCF7) | growth inhibition (GI) (SK-LU-1 [1]) | growth inhibition (GI) (HCT-15 [2]) | growth inhibition (GI) (K562) | growth inhibition (GI) (U-251) |
| --- | --- | --- | --- | --- | --- | --- | --- | --- | --- | --- | --- | --- | --- | --- |
| NCCNC(=O)COc1cc(OCC(=O)NCCN)c2cc1C(CCc1ccccc1)c1cc(c(OCC(=O)NCCN)cc1OCC(=O)NCCN)C(CCc1ccccc1)c1cc(c(OCC(=O)NCCN)cc1OCC(=O)NCCN)C(CCc1ccccc1)c1cc(c(OCC(=O)NCCN)cc1OCC(=O)NCCN)C2CCc1ccccc1 (configuration not stated) | 30.9% | 34.9% | 29% | 33.2% | 35.3% | 37% |  |  |  |  |  |  |  |  |
| COC(=O)CN1C(=O)CN=C(c2ccccc2)c2cc(Cl)ccc21 | 13.2% | 12% | 12.3% | 19.3% | 19.7% | 11.7% | Active | Active |  |  |  |  |  |  |
| CCCCCCCCCCCC1c2cc(c(OCC(=O)NCCN(CCC(=O)NCCN)CCC(=O)NCCN)cc2OCC(=O)NCCN(CCC(=O)NCCN)CCC(=O)NCCN)C(CCCCCCCCCCC)c2cc(c(OCC(=O)NCCN(CCC(=O)NCCN)CCC(=O)NCCN)cc2OCC(=O)NCCN(CCC(=O)NCCN)CCC(=O)NCCN)C(CCCCCCCCCCC)c2cc(c(OCC(=O)NCCN(CCC(=O)NCCN)CCC(=O)NCCN)cc2OCC(=O)NCCN(CCC(=O)NCCN)CCC(=O)NCCN)C(CCCCCCCCCCC)c2cc1c(OCC(=O)NCCN(CCC(=O)NCCN)CCC(=O)NCCN)cc2OCC(=O)NCCN(CCC(=O)NCCN)CCC(=O)NCCN (configuration not stated) | 100% | 91.3% | 38.5% | 92% | 100% | 56.5% |  |  |  |  |  |  |  |  |
| Oc1cc(O)c2cc1C(CCc1ccccc1)c1cc(c(O)cc1O)C(CCc1ccccc1)c1cc(c(O)cc1O)C(CCc1ccccc1)c1cc(c(O)cc1O)C2CCc1ccccc1 (configuration not stated) | 14.8% | 14.7% | 5.4% | 21.5% | 60.8% | 47.6% |  |  |  |  |  |  |  |  |
| COC(=O)CN1C(=O)CN=C(c2ccccc2)c2cc([N+](=O)[O-])ccc21 | 27.5% | 25.2% | 22.3% | 22.2% | 30.6% | 33.7% |  |  |  |  |  |  |  |  |
| COC(=O)CN1C(=O)CN=C(c2ccccc2Cl)c2cc(Cl)ccc21 | 12.5% | 12.9% | 12.8% | 11.8% | 15.9% | 18.6% | Active | Active |  |  |  |  |  |  |
| COC(=O)CN1C(=O)CN=C(c2ccccc2F)c2cc(Cl)ccc21 | 19.8% | 26% | 22.4% | 24.5% | 27.2% | 20.7% |  |  |  |  |  |  |  |  |
| CCCCCCCCCCCC1c2cc(c(OCC(=O)NCCN)cc2OCC(=O)NCCN)C(CCCCCCCCCCC)c2cc(c(OCC(=O)NCCN)cc2OCC(=O)NCCN)C(CCCCCCCCCCC)c2cc(c(OCC(=O)NCCN)cc2OCC(=O)NCCN)C(CCCCCCCCCCC)c2cc1c(OCC(=O)NCCN)cc2OCC(=O)NCCN (configuration not stated) | 16.2% | 31.5% |  |  | 11.2% | 18.1% | Active | Active | Active | Active |  |  |  |  |
| NCCNC(=O)CCN(CCNC(=O)COc1cc(OCC(=O)NCCN(CCC(=O)NCCN)CCC(=O)NCCN)c2cc1C(CCc1ccccc1)c1cc(c(OCC(=O)NCCN(CCC(=O)NCCN)CCC(=O)NCCN)cc1OCC(=O)NCCN(CCC(=O)NCCN)CCC(=O)NCCN)C(CCc1ccccc1)c1cc(c(OCC(=O)NCCN(CCC(=O)NCCN)CCC(=O)NCCN)cc1OCC(=O)NCCN(CCC(=O)NCCN)CCC(=O)NCCN)C(CCc1ccccc1)c1cc(c(OCC(=O)NCCN(CCC(=O)NCCN)CCC(=O)NCCN)cc1OCC(=O)NCCN(CCC(=O)NCCN)CCC(=O)NCCN)C2CCc1ccccc1)CCC(=O)NCCN (configuration not stated) |  |  |  |  |  |  | Active | Active | Active | Active | Active | Active | Active | Active |
